Source: ChEMBL document CHEMBL1255367, “Potency of SMP-601, a novel carbapenem, in hematogenous murine bronchopneumonia caused by methicillin-resistant and vancomycin-intermediate Staphylococcus aureus” (Antimicrob Agents Chemother, 2008)
Converted amounts (≈) assume the structure as drawn. The source made the active and inactive calls. No cut-off for these calls is given here.

Experiments:
[1] = AUC (0 to infinity) in serum of methicillin-resistant Staphylococcus aureus infected ddY mouse at 100 mg/kg, ip administered 1 day post infection by fluorescence polarization immunoassay; format: ADME, organism-based; parameters: time infinity, dose 100 mg/kg, route intraperitoneal
Method in brief: (§1)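 Single 100 mg/kg i.p. dose given 1 day after i.v. MRSA NUMR101 agar-bead infection. Mice killed 5, 15, 30, 60, 90, 120 min after dosing, n = 3 per time point. Serum and saline lung homogenate stored at –80°C. Assayed by fluorescence polarization immunoassay (detection limit 2 µg/ml) against standard curves in pooled murine serum or lung homogenate. Parameters by moment analysis.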

Staphylococcus aureus [2] = test: Antibacterial activity against vancomycin-intermediate Staphylococcus aureus Mu50 infected in ddY mouse assessed as survival of the mouse at 100 mg/kg, ip administered 1 day postinfection measured after 10 days; format: functional; conditions: route intraperitoneal
Method in brief: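 Cyclophosphamide-pretreated (100 mg/kg, days −3 and −1) ddY mice infected i.v. with Mu50 agar beads at 2 x 10^9 to 4 x 10^9 CFU/ml. Treated 100 mg/kg i.p. b.i.d. from day 1 for 10 days. Survival recorded daily for 10 days, n = 10, Kaplan-Meier curves.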

Staphylococcus aureus [3] = test: Antibacterial activity against vancomycin-intermediate Staphylococcus aureus Mu50 infected in ddY mouse assessed as viable bacteria in lungs at 100 mg/kg, ip administered 1 day postinfection measured after 3 days (Rvb=9.64 +/- 0.63 log CFU/ml); format: functional; conditions: route intraperitoneal
Staphylococcus aureus [4] = test: Antibacterial activity against methicillin-resistant Staphylococcus aureus NUMR101 infected in ddY mouse assessed as viable bacteria in lungs at 100 mg/kg, ip administered 1 day postinfection (Rvb=8.42 +/- 0.50 log CFU/ml); format: functional; conditions: route intraperitoneal
Serum [5] = test: fAUC (0 to infinity) in serum of methicillin-resistant Staphylococcus aureus infected ddY mouse at 100 mg/kg, ip administered 1 day post infection by fluorescence polarization immunoassay; format: ADME, organism-based; parameters: dose 100 mg/kg, route intraperitoneal; conditions: in vivo, 24 h; method in brief: as §1
[6] = AUC (0 to infinity) in lung of methicillin-resistant Staphylococcus aureus infected ddY mouse at 100 mg/kg, ip administered 1 day post infection by fluorescence polarization immunoassay; format: ADME, organism-based; parameters: time infinity, dose 100 mg/kg, route intraperitoneal; method in brief: as §1
[7] = Cmax in serum of methicillin-resistant Staphylococcus aureus infected ddY mouse at 100 mg/kg, ip administered 1 day post infection by fluorescence polarization immunoassay; format: ADME, organism-based; parameters: dose 100 mg/kg, route intraperitoneal; method in brief: as §1
Serum [8] = test: fCmax in serum of methicillin-resistant Staphylococcus aureus infected ddY mouse at 100 mg/kg, ip administered 1 day post infection by fluorescence polarization immunoassay; format: ADME, organism-based; parameters: dose 100 mg/kg, route intraperitoneal; conditions: in vivo, 24 h; method in brief: as §1
[9] = Cmax in lung of methicillin-resistant Staphylococcus aureus infected ddY mouse at 100 mg/kg, ip administered 1 day post infection by fluorescence polarization immunoassay; format: ADME, organism-based; parameters: dose 100 mg/kg, route intraperitoneal; method in brief: as §1
[10] = Half life in serum of methicillin-resistant Staphylococcus aureus infected ddY mouse at 100 mg/kg, ip administered 1 day post infection by fluorescence polarization immunoassay; format: ADME, organism-based; parameters: dose 100 mg/kg, route intraperitoneal; method in brief: as §1
[11] = Half life of free unbound fraction in serum of methicillin-resistant Staphylococcus aureus infected ddY mouse at 100 mg/kg, ip administered 1 day post infection by fluorescence polarization immunoassay; format: ADME, organism-based; parameters: dose 100 mg/kg, route intraperitoneal; method in brief: as §1
[12] = Half life in lung of methicillin-resistant Staphylococcus aureus infected ddY mouse at 100 mg/kg, ip administered 1 day post infection by fluorescence polarization immunoassay; format: ADME, organism-based; parameters: dose 100 mg/kg, route intraperitoneal; method in brief: as §1
Staphylococcus aureus [13] = test: Antibacterial activity against vancomycin intermediate Staphylococcus aureus Mu50 by broth microdilution method; format: functional
Method in brief: (§2)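 Broth microdilution in Mueller-Hinton II broth. Inoculum 5 x 10^5 CFU/ml. Drugs dissolved in sterile water just before use.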

Serum [14] = test: Protein binding in serum of methicillin-resistant Staphylococcus aureus infected ddY mouse at 100 mg/kg, ip; format: ADME, organism-based; parameters: dose 100 mg/kg, route intraperitoneal; conditions: in vivo
[15] = Ratio of AUC (0 to 24 hrs) in lung in vancomycin intermediate Staphylococcus aureus infected ddY mouse at 100 mg/kg, ip BID to MIC for methicillin-resistant Staphylococcus aureus
[16] = Half life in lung of methicillin-resistant Staphylococcus aureus infected ddY mouse at 100 mg/kg, ip administered 1 day post infection by paper disk bioassay method; format: ADME, organism-based; parameters: dose 100 mg/kg, route intraperitoneal
Method in brief: (§3)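 MRSA-infected mice, one day post-inoculation, received a single 100 mg/kg i.p. dose. Serum and lung homogenate collected at 5–120 min, n = 3 per time point. Paper disk bioassay with Bacillus subtilis ATCC 6633, triplicate, 50 µl sample. Detection limits 0.07 µg/ml (serum) and 0.12 µg/ml (lung). Standards in pooled murine matrix, linear-regression curves. Moment analysis.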

[17] = Half life of free unbound fraction in serum of methicillin-resistant Staphylococcus aureus infected ddY mouse at 100 mg/kg, ip administered 1 day post infection by paper disk bioassay method; format: ADME, organism-based; parameters: dose 100 mg/kg, route intraperitoneal; method in brief: as §3
[18] = Half life in serum of methicillin-resistant Staphylococcus aureus infected ddY mouse at 100 mg/kg, ip administered 1 day post infection by paper disk bioassay method; format: ADME, organism-based; parameters: dose 100 mg/kg, route intraperitoneal; method in brief: as §3
[19] = Cmax in lung of methicillin-resistant Staphylococcus aureus infected ddY mouse at 100 mg/kg, ip administered 1 day post infection by paper disk bioassay method; format: ADME, organism-based; parameters: dose 100 mg/kg, route intraperitoneal; method in brief: as §3
Serum [20] = test: fCmax in serum of methicillin-resistant Staphylococcus aureus infected ddY mouse at 100 mg/kg, ip administered 1 day post infection by paper disk bioassay method; format: ADME, organism-based; parameters: dose 100 mg/kg, route intraperitoneal; conditions: in vivo, 24 h; method in brief: as §3
[21] = Cmax in serum of methicillin-resistant Staphylococcus aureus infected ddY mouse at 100 mg/kg, ip administered 1 day post infection by paper disk bioassay method; format: ADME, organism-based; parameters: dose 100 mg/kg, route intraperitoneal; method in brief: as §3
[22] = AUC (0 to infinity) in lung of methicillin-resistant Staphylococcus aureus infected ddY mouse at 100 mg/kg, ip administered 1 day post infection by paper disk bioassay method; format: ADME, organism-based; parameters: dose 100 mg/kg, route intraperitoneal, time infinity; method in brief: as §3
Serum [23] = test: fAUC (0 to infinity) in serum of methicillin-resistant Staphylococcus aureus infected ddY mouse at 100 mg/kg, ip administered 1 day post infection by paper disk bioassay method; format: ADME, organism-based; parameters: dose 100 mg/kg, route intraperitoneal; conditions: in vivo, 24 h; method in brief: as §3
[24] = AUC (0 to infinity) in serum of methicillin-resistant Staphylococcus aureus infected ddY mouse at 100 mg/kg, ip administered 1 day post infection by paper disk bioassay method; format: ADME, organism-based; parameters: time infinity, dose 100 mg/kg, route intraperitoneal; method in brief: as §3
Staphylococcus aureus [25] = test: Antibacterial activity against methicillin-resistant Staphylococcus aureus NUMR101 by broth microdilution method; format: functional; method in brief: as §2
[26] = T>MIC in serum of methicillin-resistant Staphylococcus aureus infected ddY mouse at 10 mg/kg, ip BID by paper disk bioassay method; format: functional; conditions: route intraperitoneal
[27] = fT>MIC in serum of methicillin-resistant Staphylococcus aureus infected ddY mouse at 10 mg/kg, ip BID by paper disk bioassay method; format: functional; conditions: route intraperitoneal
[28] = T>MIC in lung of methicillin-resistant Staphylococcus aureus infected ddY mouse at 10 mg/kg, ip BID by paper disk bioassay method; format: functional; conditions: route intraperitoneal
[29] = T>MIC in serum in vancomycin intermediate Staphylococcus aureus infected ddY mouse at 100 mg/kg, ip BID by paper disk bioassay method; format: functional; conditions: route intraperitoneal
[30] = fT>MIC in serum in vancomycin intermediate Staphylococcus aureus infected ddY mouse at 100 mg/kg, ip BID by paper disk bioassay method; format: functional; conditions: route intraperitoneal
[31] = T>MIC in lung in vancomycin intermediate Staphylococcus aureus infected ddY mouse at 100 mg/kg, ip BID by paper disk bioassay method; format: functional; conditions: route intraperitoneal
Staphylococcus aureus [32] = test: Antibacterial activity against vancomycin intermediate Staphylococcus aureus Mu50 infected in ddY mouse assessed as decrease in lung abscesses at 100 mg/kg, ip after 3 days; format: functional, organism-based; parameters: dose 100 mg/kg
Method in brief: (§4)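 Mice pretreated with cyclophosphamide (100 mg/kg, days −3 and −1) and infected i.v. with Mu50 agar beads (4 x 10^7 to 6 x 10^7 CFU/ml). Given 100 mg/kg i.p. b.i.d. for 3 days, then sacrificed. Lungs fixed in formalin and stained with H&E. Abscesses counted per slice, lung area by cross-section paper, n = 3.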

Staphylococcus aureus [33] = test: Antibacterial activity against vancomycin intermediate Staphylococcus aureus Mu50 infected in ddY mouse assessed as decrease in lung inflammation at 100 mg/kg, ip after 3 days; format: functional, organism-based; parameters: dose 100 mg/kg; method in brief: as §4

CN[C@H](CC(C)C)C(=O)N[C@H]1C(=O)N[C@@H](CC(N)=O)C(=O)N[C@H]2C(=O)N[C@H]3C(=O)N[C@H](C(=O)N[C@H](C(=O)O)c4cc(O)cc(O)c4-c4cc3ccc4O)[C@H](O)c3ccc(c(Cl)c3)Oc3cc2cc(c3O[C@@H]2O[C@H](CO)[C@@H](O)[C@H](O)[C@H]2O[C@H]2C[C@](C)(N)[C@H](O)[C@H](C)O2)Oc2ccc(cc2Cl)[C@H]1O [VANCOMYCIN]
AUC(0-inf) [1]: 261 µg·h/mL
Activity (Staphylococcus aureus [2]): 20%
CFU/ml (Staphylococcus aureus [3]): 8.72 log CFU/ml
CFU/ml (Staphylococcus aureus [4]): 5.29 log CFU/ml
fAUC (Serum [5]): 196 µg·h/mL
AUC(0-inf) [6]: 127 µg·h/mL
Cmax [7]: 60800 ng/mL
fCmax (Serum [8]): 45.6 µg/mL
Cmax [9]: 38500 ng/mL
half-life [10]: 2.95 h
half-life [11]: 2.95 h
half-life [12]: 1.72 h
MIC (Staphylococcus aureus [13]): 8 µg/mL (≈ 5.52 µM)
Activity (Serum [14]): 25%
AUC0-24/MIC at 10 mg/kg [15]: 31.8 µg/mL

C[C@H]1C=C(c2csc(SC3=C(C(=O)O)N4C(=O)[C@H]([C@@H](C)O)[C@H]4[C@H]3C)n2)CN1 [RAZUPENEM]
half-life [16]: 0.61 h
half-life [17]: 0.84 h
half-life [18]: 0.84 h
Cmax [19]: 18000 ng/mL
fCmax (Serum [20]): 25.81 µg/mL
Cmax [21]: 108000 ng/mL
AUC(0-inf) [22]: 28.4 µg·h/mL
fAUC (Serum [23]): 30.6 µg·h/mL
AUC(0-inf) [24]: 127 µg·h/mL
Activity (Staphylococcus aureus [2]): 70%
CFU/ml (Staphylococcus aureus [3]): 7.42 log CFU/ml
CFU/ml (Staphylococcus aureus [4]): 5.5 log CFU/ml
MIC (Staphylococcus aureus [25]): 2 µg/mL (≈ 4.91 µM)
MIC (Staphylococcus aureus [13]): 2 µg/mL (≈ 4.91 µM)
fT>MIC [26]: 16.9
fT>MIC [27]: 2.9
fT>MIC [28]: 0
fT>MIC [29]: 28.2
fT>MIC [30]: 23.6
fT>MIC [31]: 20.3
Activity (Serum [14]): 76%
Activity (Staphylococcus aureus [32]): Active
Activity (Staphylococcus aureus [33]): Active
